Compound activity (PubChem)
G6PDH CS: L. mesenteroides G6PDH inhibitors, counter-screen for G6PDH-coupled screening assays, biochemical, Leuconostoc mesenteroides enzyme; hit rate 0.12% among 200,000; glucose-6-phosphate dehydrogenase [Leuconostoc mesenteroides]; inhibition, % at 5 µM; Purified L. mesenteroides G6PDH, diaphorase/resazurin coupled fluorescence, 45 min; in the data active = inhibition above about 50%
Diaphorase act: compounds boosting diaphorase resazurin reduction – biochemical, uHTS, resorufin fluorescence, counter-screen for diaphorase-coupled primary assays, primary screen | activation factor at 20 µM | hit rate 0.005% among 190,000 | Diaphorase/resazurin coupled assay, 16 min; hits give high values; 1 = vehicle wells, 0 = NADH-free wells;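 active = diaphorase activity raised at least twofold by the compound at 20 µM; inactive = activation factor below 2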
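Material: purified diaphorase enzyme from Clostridium kluyveri / Medium: HEPES pH 7.4 buffer with MgCl2 and Tween 20 / Schedule: enzyme reaction of 16 min at room temperature / Measured by: resorufin fluorescence, excitation 544 nm, emission 590 nm / Evaluation: rise in resorufin formation, marking diaphorase activation or chemical reduction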
PMI act satM6P: human PMI activators, high substrate, primary screen, biochemical, fluorescence intensity, near-saturating mannose 6-phosphate | activation factor at 20 µM | hit rate 0.34% among 190,000 | coupled PMI enzyme assay, resazurin fluorescence, 20 min; hits give high values; 1 = untreated enzyme, 0 = substrate-free blank;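 active = activation factor of 2 or more at 20 µM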
Target sequence (P34949 whole entry, looked up): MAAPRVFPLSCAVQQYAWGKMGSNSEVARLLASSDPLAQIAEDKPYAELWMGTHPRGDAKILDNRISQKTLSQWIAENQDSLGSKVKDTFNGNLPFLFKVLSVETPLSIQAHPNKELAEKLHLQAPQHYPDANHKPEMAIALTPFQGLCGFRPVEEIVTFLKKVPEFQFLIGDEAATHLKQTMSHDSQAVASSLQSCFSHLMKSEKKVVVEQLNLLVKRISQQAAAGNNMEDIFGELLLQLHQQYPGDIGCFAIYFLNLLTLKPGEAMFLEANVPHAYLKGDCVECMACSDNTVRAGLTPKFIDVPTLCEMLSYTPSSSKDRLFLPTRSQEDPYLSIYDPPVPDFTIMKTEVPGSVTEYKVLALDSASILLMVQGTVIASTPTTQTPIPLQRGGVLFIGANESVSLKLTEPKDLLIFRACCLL
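Material: human phosphomannose isomerase with PGI, G6PDH, diaphorase coupling enzymes. Quantity: 15 ng/mL PMI. Medium: HEPES pH 7.4 buffer with MgCl2 and Tween-20. Reagent: Near-saturating mannose-6-phosphate, 1.0 mM. Compound: 20 µM single dose. Times: enzyme reaction with compound 20 min at room temperature. Detection: resorufin fluorescence at Ex 544/Em 590 nm.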
Diaph inh CS: diaphorase inhibitors and chemical oxidizers, primary screen, counter-screen for diaphorase-coupled primary assays, biochemical, uHTS, resorufin fluorescence; AID 1217, 2008; hit rate 0.69% among 190,000; diaphorase resazurin-to-resorufin fluorescence, NADH, 16 min; bacterial (C. kluyveri) enzyme, not human; inhibition, % at 20 µM;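 active = primary screen inhibition at 20 µM above a set limit, cut at about 50% in these data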;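 note: plate controls were DMSO with full reaction for no effect and wells lacking NADH for full effect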
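Benchmarks: positive control wells lacking NADH, neutral wells with DMSO only. System: bacterial diaphorase enzyme (C. kluyveri). Input: 0.14 U/mL diaphorase, enzyme working solution. Detection: resorufin fluorescence, excitation 544 nm, emission 590 nm. Times: 16-min room-temperature incubation before reading.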
PMI activator: activators of human PMI, primary screen, biochemical, fluorescence intensity, near-Km mannose 6-phosphate; Mannose-6-phosphate isomerase (Homo sapiens), P34949; purified human PMI, coupled resazurin fluorescence, 20 min; hits give high values; 1 = vehicle control, 0 substrate-free wells; activation factor at 20 µM; hit rate 0.005% among 190,000;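 active = activation factor of 2 or more at 20 µM, relative to plate controls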
* marks the source's active call; other numbers are inactive results. Shown are actives, neighbours in structure and some others; about 1.1% of the full set was active somewhere.

SMILES | G6PDH CS | Diaphorase act | PMI act satM6P | Diaph inh CS | PMI activator
CC(=O)c1sc2nc(-c3cccs3)cc(C(F)(F)F)c2c1N | 2 | 0.9 | 1.8 | 11 | 1.3
CN(C)c1ccc2c(O)cc(=O)n(C)c2c1 | 7 | 0.4 | 0.4 | 60* | 0.5
COc1ccc(C(=O)NC2CC(C)(C)Cc3occc32)cc1 (stereo not drawn) | 4 | 1 | 1 | -4 | 0.9
O=C(NCCO)c1ccc2nc(-c3ccco3)c(-c3ccco3)nc2c1 | 29 | 0.5 | 1.7 | 52* | 1.4
CCSc1cc(C2C(C(=O)OC)=C(C)NC3=C2C(=O)CCC3)c(C)o1 (stereo not drawn) | 7 | 0.9 | 2.1* | 6 | 1.1
Cc1ccc(NC(=O)CN(C)C(=O)CCC(=O)c2cccs2)cc1 | -3 | 0.9 | 1 | 15 | 0.9
Oc1ccc(/C=N/Nc2ccccc2)cc1 | -2 | 0.8 | 2.5* | 25 | 1.6
CN1CCC(N(C)C(=O)CCc2nc3ccccc3n2-c2ccccc2)CC1 | 3 | 0.3 | 0.8 | 74* | 1
Cc1cccc(C=Nc2ccc3c4c(cccc24)CC3)c1O | -27 | 0.8 | 0.5 | 21 | 0.6
CCCC(=O)Nc1sc2c(c1C(=O)Nc1ccccn1)CCCC2 | 12 | 0.9 | 0.9 | 14 | 0.8
O=C(CCC1CCCCC1)NCCN1C2=NC[C@@H](Cc3ccccc3)N2C[C@H]1Cc1ccc(O)cc1 | 10 | 1.3 | 1 | -25 | 0.9
N#Cc1c(N)nc2c3c(sc(=N)c2c1N)NC(=O)CC3c1c(F)cccc1Cl (stereo not drawn) | -2 | 0.5 | 1 | 53* | 1
CCc1ccc2[nH]c(=O)c(C3C(C#N)=C(N)Oc4c3ccc3cccnc43)cc2c1 (stereo not drawn) | 10 | 0.5 | 0.6 | 52* | 0.8
COc1ccc(CN2C(=O)CC(C(=O)NCCc3ccc(S(N)(=O)=O)cc3)SC2=Nc2ccccc2)cc1 (stereo not drawn) | -2 | 1 | 0.9 | 3 | 0.9
O=C(NC1CCCC1)c1ccc2nc[nH]c2c1 | 2 | 0.9 | 0.9 | 14 | 0.9
CN1CCN(C(=S)c2ccc(OCC(=O)Nc3cccc(C(F)(F)F)c3)cc2)CC1 | 2 | 0.9 | 1.1 | 10 | 1
O=C(O)Cc1ccc(C(=O)c2ccc(Cl)cc2Cl)s1 | 13 | 0.2 | 1.5 | 83* | 1.6
CCOC(=O)c1ccccc1-c1csc(N)n1 | 6 | 0.2 | 0.9 | 81* | 1
CC(C)(C)OC(=O)COc1cc(OCC(=O)OC(C)(C)C)c2c(=O)cc(-c3ccccc3)oc2c1 | 11 | 0.8 | 0.9 | 23 | 0.8
O=C(Nc1ncn[nH]1)c1ccc(Cl)c(S(=O)(=O)Nc2ccc(Cl)cc2)c1 | 3 | 0.9 | 2.1* | 13 | 1.6
CC(C)[C@H](NC(N)=O)C(=O)NCCc1ccc(Cl)cc1 | -2 | 0.3 | 1 | 67* | 1
COc1ccc2c(c1)-c1nc(/N=C/c3c(O)ccc4ccccc34)sc1CC2 | 38 | 0.5 | 0.2 | 50 | 0.2
COC(=O)C(NNc1ccc(F)cc1)(NC(=O)c1ccccc1)C(F)(F)F (stereo not drawn) | -1 | 0.9 | 2.9* | 15 | 1.7
Cc1ccc(C(=O)CSc2n[nH]c(-c3ccco3)n2)cc1C | 9 | 0.5 | 1.1 | 54* | 0.9
C/C(=N\Nc1ccc(Cl)c(C(=O)O)c1)c1ccc2c(c1)OCO2 | 9 | 1.1 | 2.8* | -13 | 1.9
SMILES | G6PDH CS | Diaphorase act | PMI act satM6P | Diaph inh CS | PMI activator
Oc1c(C(c2ccccc2Cl)N2CCCC2)ccc2cccnc12 (stereo not drawn) | 8 | 0.4 | 0.9 | 55* | 0.7
CC(C)NC(=O)NC(=O)COC(=O)c1cccc(OC(F)F)c1 | 8 | 1 | 1.1 | -4 | 1
COc1cc(/C=C2\SC(=O)NC2=O)ccc1Oc1ccc([N+](=O)[O-])cc1[N+](=O)[O-] | -8 | 0.4 | 0.9 | 59* | 0.9
CC(=O)Nc1ccccc1C(=O)N1CC(C)OC(C)C1 (stereo not drawn) | 2 | 0.8 | 1 | 16 | 1
COc1ccc2c(c1)-c1nc(/N=C/c3ccc(O)cc3)sc1CC2 | 26 | 0.4 | 0.2 | 56* | 0.2
O=C(Nc1nc2ccccc2[nH]1)c1ccc(F)cc1 | 6 | 0.9 | 0.9 | 13 | 1
CCOc1nc(-c2ccccc2Cl)ccc1C#N | 9 | 0.8 | 0.8 | 20 | 0.8
CCC1=NN(C(=O)C(=O)Nc2ccc(Br)cc2)C(O)(C(F)(F)F)C1 (stereo not drawn) | 1 | 1 | 1.2 | -2 | 1.2
CCOC(=O)C(NCc1ccc(F)cc1)(NC(=O)c1ccccc1)C(F)(F)F (stereo not drawn) | 8 | 1.1 | 1.1 | -13 | 1.1
CCn1c(/N=C/c2ccccc2NS(=O)(=O)c2ccc(C)cc2)nc2ccccc21 | 0 | 0.9 | 1 | 8 | 0.9
COc1ccc(C2CC(c3cccs3)=NN2S(C)(=O)=O)cc1OC (stereo not drawn) | 14 | 1 | 1 | 0 | 1
COc1cc(C(=O)N2CCN(S(=O)(=O)c3ccc(F)cc3)CC2)cc(OC)c1OC | 1 | 0.8 | 1 | 16 | 0.9
COC(=O)CCCC(=O)NC(C)c1cnn(-c2ccccc2C)c1C (stereo not drawn) | 11 | 0.9 | 1 | 7 | 0.9
CC(C)CN(C(=O)CN1CCN(c2ccc([N+](=O)[O-])cc2)CC1)c1c(N)n(CC(C)C)c(=O)[nH]c1=O | 4 | 1 | 1 | 4 | 1.1
CCn1c(C)nc2cc(C(=O)N/N=C/c3ccc(O)c(O)c3O)ccc21 | 23 | 0.2 | 0.2 | 75* | 0.2
COc1cccc(CNc2ccc(N3CCC(C)CC3)cc2)c1OC | 3 | 0.4 | 0.4 | 63* | 0.3
CNc1ccccc(-c2ccc3cc4c(cc3n2)OCO4)c1=O | 19 | 0.7 | 0.7 | 31 | 1.2
S=c1nc(-c2ccccc2)[nH]c2ccccc12 | -1 | 0.3 | 1.1 | 66* | 1
O=C(OCc1cnc(Cl)s1)c1cccs1 | 7 | 1.2 | 1 | -17 | 1.1
CCOC(=O)c1c(/N=C/N(C)C)sc(/C=N/Nc2ccccc2)c1-c1ccc(Cl)cc1 | 0 | 0.8 | 2.1* | 20 | 1.5
Cc1cc(C)c2c(N)c(C(=O)NCc3ccco3)sc2n1 | 9 | 0.9 | 2* | 13 | 1.7
CN1CCN(C2=C(Cl)C(=O)N(C3CCCCC3)C2=O)CC1 | 0 | 0.8 | 0.9 | 20 | 1
CCN1CCN(CC(=O)c2cc(Cl)ccc2Cl)CC1 | 2 | 0.9 | 2* | 15 | 1.6
O=C(Cc1cccc2ccccc12)N1CCCc2ccccc21 | 10 | 0.8 | 0.8 | 18 | 0.9
N#Cc1c(NC(=O)c2ccccc2Cl)n(Cc2ccccc2)c2nc3ccccc3nc12 | -13 | 0.6 | 0.7 | 38 | 0.7
